Key:
Spirodela polyrhiza [1] = assay: Inhibition of chlorophyll in Spirodela polyrhiza fronds at 10 ug/mL using light intensity of 45 uE/m2/s measured after 7 days; format: functional; settings: 168 h
Method in brief: (§1)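 Giant duckweed assay. Compound in DMF dropped onto filter paper, solvent evaporated 15 min, paper placed in flask with 15 mL fresh medium and shaken >10 min. 10 fronds inoculated per flask and grown 7 days at 23-26 °C, 16 h light/8 h dark, ca. 45 µE m^-2 s^-1. DMF plus medium served as control. Chl extracted in 96% ethanol overnight at 4 °C; OD read at 665 and 649 nm; content expressed as percent of control.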

Spirodela polyrhiza [2] = assay: Inhibition of chlorophyll in Spirodela polyrhiza fronds at 1 ug/mL using light intensity of 45 uE/m2/s measured after 7 days; format: functional; settings: 168 h; method in brief: as §1
Digitaria [3] = assay: Herbicidal activity against Digitaria adscendens assessed as inhibition of fresh plant weight at 750 g/ha using preemergence protocol measured after 24 days under green house conditions; settings: in Digitaria adscendens, pre-emergence
Digitaria [4] = assay: Herbicidal activity against Digitaria adscendens assessed as inhibition of fresh plant weight at 750 g/ha using postemergence protocol measured after 24 days under green house conditions; settings: in Digitaria adscendens, post-emergence
Amaranthus retroflexus [5] = assay: Herbicidal activity against Amaranthus retroflexus assessed as inhibition of fresh plant weight at 750 g/ha using preemergence protocol measured after 24 days under green house conditions; settings: pre-emergence
Amaranthus retroflexus [6] = assay: Herbicidal activity against Amaranthus retroflexus assessed as inhibition of fresh plant weight at 750 g/ha using postemergence protocol measured after 24 days under green house conditions; settings: post-emergence
[7] = tested on: Brassica rapa subsp. oleifera; assay: Herbicidal activity against Brassica rapa subsp. oleifera assessed as inhibition of fresh plant weight at 750 g/ha using preemergence protocol measured after 24 days under green house conditions; settings: pre-emergence
[8] = tested on: Brassica rapa subsp. oleifera; assay: Herbicidal activity against Brassica rapa subsp. oleifera assessed as inhibition of fresh plant weight at 750 g/ha using postemergence protocol measured after 24 days under green house conditions; settings: post-emergence
Echinochloa crus-galli [9] = assay: Herbicidal activity against Echinochloa crus-galli (barnyard grass) assessed as inhibition of fresh plant weight at 750 g/ha using preemergence protocol measured after 24 days under green house conditions; settings: pre-emergence
Echinochloa crus-galli [10] = assay: Herbicidal activity against Echinochloa crus-galli (barnyard grass) assessed as inhibition of fresh plant weight at 750 g/ha using postemergence protocol measured after 24 days under green house conditions; settings: post-emergence

| Compound | inhibition at 10 µg/mL (Spirodela polyrhiza [1]) | inhibition at 1 µg/mL (Spirodela polyrhiza [2]) | inhibition at 750 g/ha (Digitaria [3]) | inhibition at 750 g/ha (Digitaria [4]) | inhibition at 750 g/ha (Amaranthus retroflexus [5]) | inhibition at 750 g/ha (Amaranthus retroflexus [6]) | inhibition at 750 g/ha [7] | inhibition at 750 g/ha [8] | inhibition at 750 g/ha (Echinochloa crus-galli [9]) | inhibition at 750 g/ha (Echinochloa crus-galli [10]) |
| --- | --- | --- | --- | --- | --- | --- | --- | --- | --- | --- |
| Cc1cc(-c2cccc(C(F)(F)F)c2)c(NCc2ccc(Cl)cc2)nn1 | 85% | 25% | 0% | 18% | 3% | 44% | 7% | 27% | 9% | 15% |
| Cc1cc(-c2cccc(C(F)(F)F)c2)c(NCc2ccccc2Cl)nn1 | 90% | 73% | 1% | 29% | 36% | 33% | 0% | 34% | 3% | 26% |
| Cc1cc(-c2cccc(C(F)(F)F)c2)c(NC(C)c2ccccc2)nn1 (stereo not given) | 63% | 31% | 12% | 54% | 10% | 7% | 12% | 0% | 10% | 43% |
| Cc1cc(-c2cccc(C(F)(F)F)c2)c(NC(C)c2ccc(F)cc2)nn1 (stereo not given) | 79% | 47% | 28% | 57% | 1% | 1% | 13% | 0% | 14% | 0% |
| Cc1cc(-c2cccc(C(F)(F)F)c2)c(NC(C)c2ccc(Cl)cc2)nn1 (stereo not given) | 23% | 15% | 11% | 67% | 16% | 17% | 2% | 8% | 13% | 27% |
| Cc1cc(-c2cccc(C(F)(F)F)c2)c(NCCc2ccccc2)nn1 | 100% | 100% | 27% | 11% | 16% | 30% | 0% | 45% | 4% | 13% |
| Cc1cc(-c2cccc(C(F)(F)F)c2)c(Nc2ccccc2C)nn1 | 83% | 65% | 11% | 1% | 0% | 38% | 7% | 86% | 0% | 10% |
| Cc1ccc(Nc2nnc(C)cc2-c2cccc(C(F)(F)F)c2)c(C)c1 | 72% | 69% | 7% | 11% | 0% | 0% | 10% | 22% | 0% | 25% |
| COc1ccccc1Nc1nnc(C)cc1-c1cccc(C(F)(F)F)c1 | 82% | 62% | 0% | 0% | 4% | 30% | 9% | 6% | 0% | 11% |
| COc1ccc(Nc2nnc(C)cc2-c2cccc(C(F)(F)F)c2)cc1 | 100% | 100% | 2% | 89% | 55% | 27% | 13% | 44% | 5% | 28% |
| Cc1cc(-c2cccc(C(F)(F)F)c2)c(Nc2ccccc2Cl)nn1 | 100% | 82% | 0% | 19% | 10% | 41% | 9% | 93% | 2% | 24% |
| Cc1cc(-c2cccc(C(F)(F)F)c2)c(Nc2cccc(Cl)c2)nn1 | 100% | 100% | 0% | 5% | 12% | 38% | 3% | 63% | 0% | 7% |
| Cc1cc(-c2cccc(C(F)(F)F)c2)c(Nc2cccc(Br)c2)nn1 | 100% | 100% | 0% | 0% | 0% | 30% | 14% | 17% | 0% | 0% |
| Cc1cc(-c2cccc(C(F)(F)F)c2)c(Nc2ccc(Br)cc2)nn1 | 63% | 59% | 14% | 26% | 54% | 45% | 26% | 36% | 15% | 13% |
| Cc1cc(-c2cccc(C(F)(F)F)c2)c(Nc2ccc(OC(F)(F)F)cc2)nn1 | 83% | 65% | 5% | 35% | 35% | 26% | 0% | 50% | 0% | 21% |
| Cc1cc(-c2cccc(C(F)(F)F)c2)c(NCc2ccccc2)nn1 | 86% | 83% | 7% | 23% | 4% | 27% | 0% | 30% | 0% | 8% |
| Cc1ccc(CNc2nnc(C)cc2-c2cccc(C(F)(F)F)c2)cc1 | 74% | 34% | 64% | 54% | 31% | 2% | 16% | 20% | 78% | 0% |
| COc1ccc(CNc2nnc(C)cc2-c2cccc(C(F)(F)F)c2)cc1 | 84% | 51% | 0% | 8% | 2% | 18% | 0% | 14% | 22% | 0% |
| Cc1cc(-c2cccc(C(F)(F)F)c2)c(NCc2ccccc2F)nn1 | 81% | 77% | 0% | 24% | 8% | 44% | 24% | 49% | 0% | 10% |

— ChEMBL document CHEMBL3046507, “Synthesis and herbicidal activities of novel 3-N-substituted amino-6-methyl-4-(3-trifluoromethylphenyl)pyridazine derivatives” (2008)
